Test results as given in paper PMC5900865 (Clinical Pharmacology in Drug Development, 2017).

Legend:
[1] = test system: CYP2D6; details: cited from earlier work
[2] = Study 2 single-dose pharmacokinetics in elderly adults; format: in vivo, human; details: for AUC(0-inf) / Cmax / Tmax: human, plasma, oral, 10 mg; for T1/2 / Fe0–120, fraction excreted: single 10 mg; for T1/2: fasted; for Fe0–120, fraction excreted: urine 0 to 120 hours
How it was run: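 Elderly men and women (65–85 y) received a single oral 10 mg dose, fasted, in the morning. Plasma vortioxetine and metabolites were assayed by HPLC-MS/MS after liquid–liquid extraction. Urine was pooled predose and at 24-h intervals to 120 h. Parameters came from noncompartmental analysis. Below-LLOQ concentrations were entered as zero in means. Tmax is median (min–max).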

[3] = test system: CYP2E1; details: cited from earlier work
[4] = test system: CYP2C9; details: cited from earlier work
[5] = test system: elderly adult men and women; assay: Study 2 safety evaluation; format: in vivo, human; details: elderly population, single dose of 10 mg
How it was run: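 Elderly Japanese adults aged 65–85 (10 men, 10 women) were randomized 4:1, double-blind, to one oral 10 mg dose or placebo. Dosing was fasted, in the morning of day 1. Participants stayed on site days 1–5 and were discharged day 6. AEs, weight, vital signs, 12-lead ECG and haematology, chemistry, coagulation and urinalysis were recorded. TEAE incidence and intensity were compared with placebo.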

[6] = test system: CYP1A2; details: cited from earlier work
[7] = test system: healthy adult men; assay: Study 1A safety evaluation; format: in vivo, human
How it was run: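 Randomized, double-blind, placebo-controlled study in healthy Japanese men. Single oral doses rose from 2.5 to 40 mg, doubling over 5 cohorts of 9 (2:1 drug:placebo). Each escalation followed review of safety data to day 5 and PK data to 48 h. AEs, body weight, vital signs, 12-lead ECG and haematology, chemistry, coagulation and urinalysis were recorded. TEAE incidence, intensity and drug relationship were compared with placebo.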

[8] = test system: CYP3A4/5; details: cited from earlier work
[9] = Study 1A single-rising-dose pharmacokinetics; format: in vivo, human; details: for Tmax / half-life / AUC(0-inf) / Cmax: human, plasma; for CL/F / Fe0–48, cumulative excretion ratio (% of dose): fasted, men; for Fe0–48, cumulative excretion ratio (% of dose): urine 0 to 48 hours
How it was run: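 Healthy men received single oral doses of 2.5–40 mg. The 2.5 mg cohort was redosed fed (30 min post-breakfast) on day 15 after a 14-day washout. EDTA plasma was sampled predose and 1–216 h postdose; urine was pooled at 0–6, 6–12, 12–24 and 24–48 h. Samples were stored at ≤ −20 °C, liquid–liquid extracted and assayed by HPLC-MS/MS. Parameters came from noncompartmental analysis.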

[10] = test system: CYP2B6; details: cited from earlier work
[11] = Study 3 food-effect pharmacokinetics; format: in vivo, human
How it was run: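 Open-label two-period crossover in healthy men given 10 mg orally on days 1 and 15, fasted or fed. Fasted dosing followed ≥10 h fasting, with water. Fed dosing came within 10 min after a high-fat breakfast (≥900 kcal, ≥35% fat) eaten within 20 min. Plasma was sampled predose to 168 h; urine was pooled to 168 h. Log-transformed Cmax/AUC were analysed by ANOVA with 90% CI of back-transformed LS mean ratios. Tmax used Wilcoxon signed-rank.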

[12] = test system: healthy adult men and women; assay: Study 1B safety evaluation; format: in vivo, human
How it was run: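 Double-blind, placebo-controlled (2:1) multiple-dose study. Men received 5, 10 or 20 mg and women 5 or 10 mg, oral and fed, daily on days 1–12. Women were dosed only after that dose was assessed in men. Participants were discharged day 17, with post-study exam day 20. AEs, weight, vitals, 12-lead ECG and clinical labs were recorded. TEAE incidence, intensity and drug relationship were assessed by dose and sex versus placebo.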

[13] = test system: healthy Japanese adults; assay: Safety evaluation across all 3 studies; format: in vivo, human; details: any of the studies
[14] = test system: CYP2A6; details: cited from earlier work
[15] = test system: CYP2C8; details: cited from earlier work
[16] = test system: CYP2C19; details: cited from earlier work
[17] = test system: healthy adult men; assay: Study 3 safety evaluation; format: in vivo, human; details: single 10 mg
[18] = elderly women, n = 7, mean (SD)
[19] = single 2.5 mg, n = 5, mean (SD)

## Cc1ccc(Sc2ccccc2N2CCNCC2)c(C)c1 [Vortioxetine, 1‐[2‐(2,4‐dimethylphenylsulfanyl)phenyl]piperazine]
[1]
  inhibitory or inducing effect in vitro: No inhibitory or inducing effect
[2]; female
  AUC(0-inf): 305 ng·h/mL
  Cmax: 4.6 ng/mL
  Tmax: 6 h
[2]; male
  AUC(0-inf): 378 ng·h/mL
  Cmax: 4.2 ng/mL
  Tmax: 6 h
[2]; elderly men, n = 8, mean (SD)
  T1/2: 85.2 (29.8) h
  Fe0–120, fraction excreted: 0.0 (0.0) %
[2]; [18]
  T1/2: 63.5 (10.7) h
  Fe0–120, fraction excreted: 0.0 (0.0) %
[3]
  inhibitory or inducing effect in vitro: No inhibitory or inducing effect
[4]
  inhibitory or inducing effect in vitro: No inhibitory or inducing effect
[5]
  safety and tolerability: safe and tolerated
[6]
  inhibitory or inducing effect in vitro: No inhibitory or inducing effect
[7]; healthy men
  tolerated single dose: up to 20 mg
[7]; single 40‐mg dose group
  AEs reported: Seven AEs
[8]
  inhibitory or inducing effect in vitro: No inhibitory or inducing effect
[9]; both, po
  Tmax: 6 to 13 h
[9]; male, oral
  half-life: 50 to 70 h
[9]; male, oral, 2.5 mg
  AUC(0-inf): 56.5 ng·h/mL
  Cmax: 0.8 ng/mL
  Tmax: 10 h
[9]; male, oral, 5 mg
  AUC(0-inf): 188 ng·h/mL
  Cmax: 1.9 ng/mL
  Tmax: 10 h
  half-life: 69.4 h
[9]; male, oral, 10 mg
  AUC(0-inf): 348 ng·h/mL
  Cmax: 3.5 ng/mL
  Tmax: 10 h
  half-life: 66 h
[9]; male, oral, 20 mg
  AUC(0-inf): 560 ng·h/mL
  Cmax: 7.7 ng/mL
  Tmax: 9 h
[9]; male, oral, 40 mg
  AUC(0-inf): 1310 ng·h/mL
  Cmax: 19.4 ng/mL
  Tmax: 6.3 h
[9]; [19]
  CL/F: 50 (20) L/h
  Fe0–48, cumulative excretion ratio (% of dose): 0.0 (0.0) %
[9]; single 5 mg, n = 6, mean (SD)
  CL/F: 29.6 (10.3) L/h
  Fe0–48, cumulative excretion ratio (% of dose): 0.0 (0.0) %
[9]; single 10 mg, n = 6, mean (SD)
  CL/F: 35.2 (19.2) L/h
  Fe0–48, cumulative excretion ratio (% of dose): 0.007 (0.018) %
[9]; single 20 mg, n = 6, mean (SD)
  CL/F: 41.4 (17.6) L/h
  Fe0–48, cumulative excretion ratio (% of dose): 0.023 (0.023) %
[9]; single 40 mg, n = 4, mean (SD)
  CL/F: 34.0 (13.1) L/h
  Fe0–48, cumulative excretion ratio (% of dose): 0.034 (0.017) %
[10]
  inhibitory or inducing effect in vitro: No inhibitory or inducing effect
[11]; male, human, plasma, oral, 10 mg
  Tmax: 12 h
[11]; single 10 mg, no‐effect boundary 90%CI, 0.8–1.25
  90%CIs for the LS mean ratios of Cmax and AUC (fed vs fasted): within the no‐effect boundary
[12]; healthy men
  tolerated multiple dose: up to 20 mg
[12]; healthy women
  tolerated multiple dose: ≤ 10 mg
[12]; multiple doses, all groups
  intensity of TEAEs: all TEAEs were mild in intensity
[13]
  deaths or serious AEs: no deaths or serious AEs leading to trial discontinuation were observed
[14]
  inhibitory or inducing effect in vitro: No inhibitory or inducing effect
[15]
  inhibitory or inducing effect in vitro: No inhibitory or inducing effect
[16]
  inhibitory or inducing effect in vitro: No inhibitory or inducing effect
[17]
  safety profiles, fasted vs fed: no significant differences in safety profiles
